Source: publication PMC3819402 (Journal of medicinal chemistry, 2013)
“Also recorded” adds a separate entry of the source. Read-outs that look alike come from different tables or passages of the source.

Experiments:
[1] = tested on: Caco-2 cells
[2] = tested on: H80; assay: In vitro cytotoxicity, H80; type: cell-based; settings: Homo sapiens, 96 h, read-out: IC50 (GI50) H80
Method in brief: (§1)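 Tumour cell lines were grown in DMEM or RPMI with 10% FBS and penicillin-streptomycin, then plated in twelve-well dishes. Test compound was added 24 h later at various concentrations. After 96 h, viable cells were counted by trypan blue exclusion from duplicate wells.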

[3] = tested on: SK BR-3; assay: In vitro cytotoxicity, SK BR-3; type: cell-based; settings: Homo sapiens, SK-BR-3, 96 h, read-out: IC50 (GI50) SK BR-3
Method in brief: as §1

[4] = tested on: MCF-7; assay: In vitro cytotoxicity, MCF-7; type: cell-based; settings: Homo sapiens, MCF7, 96 h, read-out: IC50 (GI50) MCF-7
Method in brief: as §1

[5] = tested on: NAMALWA; assay: In vitro cytotoxicity, NAMALWA; type: cell-based; settings: Homo sapiens, 96 h, read-out: IC50 (GI50) NAMALWA
Method in brief: as §1

[6] = tested on: N417; assay: In vitro cytotoxicity, N417; type: cell-based; settings: Homo sapiens, N417, 96 h, read-out: IC50 (GI50) N417
Method in brief: as §1

[7] = tested on: RF-1; assay: In vitro cytotoxicity, RF-1; type: cell-based; settings: Homo sapiens, RF1, 96 h, read-out: IC50 (GI50) RF-1
Method in brief: as §1

[8] = tested on: SK-MEL-28; assay: In vitro cytotoxicity, SK-MEL-28; type: cell-based; settings: Homo sapiens, SK-MEL-28, 96 h, read-out: IC50 (GI50) SK-MEL-28
Method in brief: as §1

[9] = tested on: MES-SA; assay: In vitro cytotoxicity, MES-SA; type: cell-based; settings: Homo sapiens, 96 h, read-out: IC50 (GI50) MES-SA
[10] = tested on: H187; assay: In vitro cytotoxicity, H187; type: cell-based; settings: Homo sapiens, NCI-H187, 96 h, read-out: IC50 (GI50) H187
Method in brief: as §1

[11] = tested on: RF-48; assay: In vitro cytotoxicity, RF-48; type: cell-based; settings: Homo sapiens, RF48, 96 h, read-out: IC50 (GI50) RF-48
Method in brief: as §1

[12] = tested on: HCT116; assay: In vitro cytotoxicity, HCT116; type: cell-based; settings: Homo sapiens, HCT-116, 96 h, read-out: IC50 (GI50) HCT116
Method in brief: as §1

[13] = tested on: MIAPaCa2; assay: In vitro cytotoxicity, MIAPaCa2; type: cell-based; settings: Homo sapiens, MIA PaCa-2, 96 h, read-out: IC50 (GI50) MIAPaCa2
Method in brief: as §1

[14] = tested on: DU145 cells; assay: PARP cleavage western blot, tumor cells; type: cell-based, human; settings: tumor cell line
Method in brief: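 DU145 cells in 100 mm plates were treated 24 h after plating with DMSO or increasing concentrations of test compound, then collected at set time points. Frozen pellets were lysed in 0.1% Triton X-100 buffer with protease inhibitors. Equal protein was run on 10% SDS-PAGE and moved to nitrocellulose. The blot was probed with anti-PARP antibody and IRDye 800 secondary, then scanned on Odyssey for PARP cleavage.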

[15] = tested on: DAUDI; assay: In vitro cytotoxicity, DAUDI; type: cell-based; settings: Homo sapiens, 96 h, read-out: IC50 (GI50) DAUDI
Method in brief: as §1

[16] = tested on: DU145; assay: In vitro cytotoxicity, DU145; type: cell-based; settings: Homo sapiens, DU-145, 96 h, read-out: IC50 (GI50) DU145
[17] = tested on: BT20; assay: In vitro cytotoxicity, BT20; type: cell-based; settings: Homo sapiens, BT-20, 96 h, read-out: IC50 (GI50) BT20
Method in brief: as §1

[18] = tested on: MOLT-4; assay: In vitro cytotoxicity, MOLT-4; type: cell-based; settings: Homo sapiens, MOLT-4, 96 h, read-out: IC50 (GI50) MOLT-4
Method in brief: as §1

[19] = tested on: SKOV3; assay: In vitro cytotoxicity, SKOV3; type: cell-based; settings: Homo sapiens, SK-OV-3, 96 h, read-out: IC50 (GI50) SKOV3
Method in brief: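 Tumour cells grown in DMEM or RPMI with 10% fetal bovine serum and 1 unit/mL penicillin-streptomycin, plated in twelve-well dishes, then dosed 24 h later with test compound at various concentrations. After 96 h, viable cells counted in duplicate wells by trypan blue exclusion.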

[20] = tested on: BT20 human breast tumor xenograft; assay: Nude mouse xenograft assay
[21] = tested on: DU145 cells; assay: Fluorescent tubulin staining, mitotic spindle; type: cell-based, human; settings: 24 h exposure; 25 nM in Figure 2
[22] = tested on: HepG2 cells; assay: Cytotoxicity to HepG2; type: cell-based; settings: 4 h exposure, Alamar Blue
[23] = tested on: normal cell line; assay: PARP cleavage, normal cell line; type: cell-based; settings: data not shown
[24] = tested on: tubulin in DU145 cells; assay: In vivo; type: cell-based, human; settings: for polymerized versus soluble tubulin in cells: 24 h treatment
[25] = biological target: porcine brain tubulin, preformed microtubules (paclitaxel binding site) (Sus scrofa, UniProt P02550+P02554); assay: Competitive mass spectrometry binding assay, paclitaxel site; settings: paclitaxel 1.2 μM, 1 mM GTP, competitor 0.1–100 μM
[26] = tested on: PC3; assay: In vitro cytotoxicity, PC3; type: cell-based; settings: Homo sapiens, PC-3, 96 h, read-out: IC50 (GI50) PC3
Method in brief: as §1

[27] = tested on: LNCAP; assay: In vitro cytotoxicity, LNCAP; type: cell-based; settings: Homo sapiens, 96 h, read-out: IC50 (GI50) LNCAP
Method in brief: as §1

[28] = tested on: DU145 cells; assay: Cell cycle progression by flow cytometry; type: cell-based, human; settings: 24 h, propidium iodide
Method in brief: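 DU145 cells were grown in DMEM with 10% FBS and penicillin-streptomycin, then treated 24 h after plating. Harvest was 24 h after treatment, pooling trypsinised and non-attached cells. Cells were PBS-washed and fixed in ice-cold 70% ethanol for at least 24 h. They were stained with propidium iodide plus RNase A (0.5 mg) for 30 min at 37 °C, run on a FACScan, and analysed for cell-cycle distribution.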

[29] = tested on: MIA-PaCa-2 cells; assay: Soft agar assay; type: cell-based, human; settings: three weeks of growth
[30] = tested on: purified bovine brain tubulin; assay: In vitro tubulin polymerization; type: biochemical; settings: 10 μM, 37 °C, absorbance at 340 nm over 40 min
[31] = tested on: MES-SA / DX5; assay: Cytotoxicity in multidrug-resistant subline MES-SA/DX5; type: cell-based, human; settings: all three pairs of sensitive and drug-resistant cancer cells
[32] = tested on: various tumor cell lines; assay: Cytotoxicity across a wide spectrum of cancer cell lines; type: cell-based; settings: Homo sapiens, read-out: IC50 values across tumor cell lines of Table 3
Method in brief: as §1

[33] = tested on: T47D; assay: In vitro cytotoxicity, T47D; type: cell-based; settings: Homo sapiens, 96 h, read-out: IC50 (GI50) T47D
Method in brief: as §1

[34] = tested on: HCT15; assay: In vitro cytotoxicity, HCT15; type: cell-based; settings: Homo sapiens, HCT-15, 96 h, read-out: IC50 (GI50) HCT15
Method in brief: as §1

[35] = biological target: porcine brain tubulin (vinblastine binding site) (Sus scrofa, UniProt P02550+P02554); assay: Competitive mass spectrometry binding assay, vinblastine site; settings: vinblastine 1.2 μM, no GTP; competitor 0.1–100 μM

O=c1cc[nH]c(=S)[nH]1 [2-thiouracil, 2-Thiouracil, reference compound]
LD50 to Caco-2 cells ([1]; human, Caco-2, 1 h): > 1000 µM

COc1ccc(NS(=O)(=O)/C=C/c2c(OC)cc(OC)cc2OC)cc1 [6i, (E)-N-(4-Methoxyphenyl)-2-(2′,4′,6′-trimethoxyphenyl)ethenesulfonamide]
IC50 [2]: 100 nM
IC50 [3]: 50 nM
IC50 [4]: 50 nM
IC50 [5]: 100 nM
IC50 [6]: 50 nM
IC50 [7]: 50 nM
IC50 [8]: 50 nM
IC50 [9]: 50 nM

COc1cc(OC)c(/C=C/S(=O)(=O)Nc2ccc(OC)c(O)c2)c(OC)c1 [6p, (E)-N-(3-Hydroxy-4-methoxyphenyl)-2-(2′,4′,6′-trimethoxyphenyl)ethenesulfonamide]
IC50 [10]: 10 nM
IC50 [11]: 10 nM
IC50 [12]: 10 nM
IC50 [6]: 10 nM
IC50 [7]: 10 nM
IC50 [13]: 10 nM

COc1cc(OC)c(/C=C/S(=O)(=O)Nc2ccc(OC)c(N)c2)c(OC)c1 [6t, (E)-N-(3-Amino-4-methoxyphenyl)-2-(2′,4′,6′-trimethoxyphenyl)ethenesulfonamide]
PARP cleavage [14]: Full length PARP gets cleaved
IC50 [15]: 8 nM
IC50 [16]: 8 nM
IC50 [17]: 8 nM
IC50 [18]: 8 nM
IC50 [19]: 8 nM
tumor growth in xenograft ([20]; 20 mg/kg IP every other day, 6 injections, female nude mice): readily inhibited tumor growth
body weight ([20]; 20 mg/kg IP, xenograft study): no body weight loss of more than 10%; also recorded: no reduction in body weight
LD50 to Caco-2 cells ([1]; one hour incubation, Alamar Blue): >1000 µM
effect on microtubule cytoskeleton / mitotic spindle [21]: complete depolymerization of the microtubule cytoskeleton
LD50 to HepG2 cells [22]: >1000 µM
PARP cleavage in normal cell line [23]: no PARP cleavage
polymerized versus soluble tubulin in cells [24]: concentration-dependent depolymerization of tubulin; also recorded: completely inhibits the polymerization of tubulin
tubulin depolymerization in paclitaxel pre-treated cells ([24]; paclitaxel 24 h, then compound 4 h): effective at depolymerizing paclitaxel induced polymerized tubulin
competition with paclitaxel binding to tubulin [25]: did not compete
IC50 [26]: 8 nM
IC50 [5]: 8 nM
IC50 [27]: 8 nM
cell cycle distribution ([28]; 0.005 μM): accumulated in the G2/M phase
cell cycle distribution ([28]; 0.02 μM): a majority of cells showed G2/M arrest
anchorage-independent growth in soft agar [29]: inhibition of anchorage-independent growth of tumor cells in a dose dependent manner
tubulin polymerization [30]: completely inhibit tubulin polymerization
resistance factors [31]: < 2
IC50 [8]: 8 nM
IC50 [32]: 3 to 10 nM
IC50 [33]: 8 nM
IC50 [34]: 8 nM
competition with vinblastine binding to tubulin [35]: did not compete

COc1cc(OC)c(/C=C/S(=O)(=O)Nc2ccc(OC)c(NCC(=O)O)c2)c(OC)c1 [25a, (E)-2-(2-Methoxy-5-(2-(2′,4′,6′-trimethoxyphenyl)vinylsulfonamido)phenylamino)acetic acid]
tubulin polymerization [30]: completely inhibit tubulin polymerization

COc1cc(OC)c(/C=C/S(=O)(=O)Nc2ccc(OC)c(NC(C)(C)C(=O)O)c2)c(OC)c1 [25c, (E)-2-(2-Methoxy-5-(2-(2′,4′,6′-trimethoxyphenyl)vinylsulfonamido)phenylamino)-2-methylpropanoic acid]
IC50 [15]: 30 nM
IC50 [18]: 30 nM
IC50 [6]: 30 nM
tubulin polymerization [30]: completely inhibit tubulin polymerization
resistance factors [31]: < 2

CC(=O)O[C@H]1C(=O)[C@@]2(C)[C@H]([C@H](OC(=O)c3ccccc3)[C@]3(O)C[C@H](OC(=O)[C@H](O)[C@@H](NC(=O)c4ccccc4)c4ccccc4)C(C)=C1C3(C)C)[C@]1(OC(C)=O)CO[C@@H]1C[C@@H]2O [Paclitaxel, reference compound]
polymerized versus soluble tubulin in cells [24]: induced a shift from soluble to polymerized tubulin
tubulin polymerization [30]: strong increase in turbidity

CC(=O)O[C@@]12CO[C@@H]1C[C@H](O)[C@@]1(C)C(=O)[C@H](O)C3=C(C)[C@@H](OC(=O)[C@H](O)[C@@H](NC(=O)OC(C)(C)C)c4ccccc4)C[C@@](O)([C@@H](OC(=O)c4ccccc4)[C@H]21)C3(C)C.O.O.O [docetaxel, reference compound]
competition with paclitaxel binding to tubulin [25]: effectively competed

COC(=O)Nc1nc2cc(C(=O)c3cccs3)ccc2[nH]1 [nocodazole, Nocodazole, reference compound]
tubulin polymerization [30]: completely inhibit tubulin polymerization

CC[C@]1(O)C[C@H]2CN(CCc3c([nH]c4ccccc34)[C@@](C(=O)OC)(c3cc4c(cc3OC)N(C=O)[C@H]3[C@@](O)(C(=O)OC)[C@H](OC(C)=O)[C@]5(CC)C=CCN6CC[C@]43[C@@H]65)C2)C1 [vincristine, reference compound]
competition with vinblastine binding to tubulin [35]: effectively competed
